Consider 10 compounds from ChEMBL document CHEMBL1148693, “Expeditious and convenient synthesis of pregnanes and its glycosides as potential anti-dyslipidemic and anti-oxidant agents” (2007).

Holding throughout (assay type): functional
For assay [1], the system named is Rattus norvegicus. The experiment in a line: Decrease in total cholesterol level in WR-1339-induced hyperlipidemic rat plasma at 400 mg/kg, po. Also on record: scale not given: the % may be the effect or the level left. The procedure, abridged:
(§1)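 Male adult Charles Foster rats (200–225 g), six per group. Triton WR-1339 400 mg/kg b.w. ip; treatment suspended in water with 0.2% w/v gum acacia, given po at the same time; diet withdrawn. Vehicle controls were included. After 18 h, under thiopentone anaesthesia, retro-orbital blood was collected into EDTA. Plasma was diluted 1:3 in saline and assayed enzymatically on an autoanalyzer. Percent change vs triton-only group, Student's t-test.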

Assay [2] can be described thus: Superoxide radical scavenging activity assessed by measuring formazone produced at 400 ug/kg. To be noted: in the assay text read “400 ug/ml” for “400 ug/kg”. The procedure, abridged: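 Superoxide generated enzymatically with xanthine ([…]), xanthine oxidase (0.04 U) and nitroblue tetrazolium, in 100 mM phosphate buffer, pH 8.2. Samples were sonicated in buffer and added at […], 37 °C for 30 min. Stopped with 0.5 mL glacial acetic acid; formazan read at 560 nm. Percent inhibition from ε 7.2×10³ M⁻¹cm⁻¹.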

Assay [3] is described as follows: Hydroxy radical scavenging activity assessed by measuring malondialdehyde produced at 400 ug/kg by thiobarbituric acid method. To be noted: in the assay text read “400 ug/ml” for “400 ug/kg”. The method in brief:
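Non-enzymic hydroxyl-radical generation: deoxyribose 2.8 mM, FeSO4 2 mM, sodium ascorbate 2.0 mM and H2O2 2.8 mM in 50 mM KH2PO4, pH 7.4. Run with or without test compound at […], 37 °C for 90 min. Compared with compound-free reaction by Student's t-test.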

In assay [4] the test system is Rattus norvegicus. The experiment in a line: Decrease in triglyceride level in WR-1339-induced hyperlipidemic rat plasma at 400 mg/kg, po. Also on record: scale not given: the % may be the effect or the level left. The procedure, abridged:
as §1

Assay [5] deals with Rattus norvegicus. Kind of assay: Decrease in phospholipid level in WR-1339-induced hyperlipidemic rat plasma at 400 mg/kg, po. Also on record: scale not given: the % may be the effect or the level left. The method in brief:
as §1

Assay [6] relates to Rattus norvegicus. The experiment in a line: Decrease in total cholesterol level in WR-1339-induced hyperlipidemic rat plasma at 100 mg/kg, po. Also on record: scale not given: the % may be the effect or the level left. The procedure, abridged:
as §1

Assay [7] relates to Rattus norvegicus. Kind of assay: Decrease in triglyceride level in WR-1339-induced hyperlipidemic rat plasma at 100 mg/kg, po. Also on record: scale not given: the % may be the effect or the level left. The procedure, abridged: as §1
In assay [8] the test system is Rattus norvegicus. Kind of assay: Decrease in phospholipid level in WR-1339-induced hyperlipidemic rat plasma at 100 mg/kg, po. Also on record: scale not given: the % may be the effect or the level left. The procedure, abridged: as §1

Consider `CC(=O)C1=CC[C@H]2[C@@H]3CC=C4C[C@@H](OC(=O)c5ccccc5Cl)CC[C@]4(C)[C@H]3CC[C@]12C`, for which the Activity in the assay with Rattus norvegicus [1] was -21%; in assay [2], 14.33 nmol/min; in assay [3] it was 35.01 nmol/h; in the assay with Rattus norvegicus [4], -14%; with Rattus norvegicus [5], -17%.
On to `CC(=O)OC[C@H]1O[C@H](OCCO[C@@H]2C[C@H]3[C@@H]4CC=C5C[C@@H](O)CC[C@]5(C)[C@H]4CC[C@]3(C)[C@H]2C(C)=O)[C@@H](OC(C)=O)[C@@H](OC(C)=O)[C@@H]1OC(C)=O`, for which the Activity amounted to 13.22 nmol/min in assay [2] and 35.05 nmol/h in assay [3].
Turning to `CC(=O)OCCO[C@@H]1C[C@H]2[C@@H]3CC=C4C[C@@H](OC(C)=O)CC[C@]4(C)[C@H]3CC[C@]2(C)[C@H]1C(C)=O`, the Activity in the assay with Rattus norvegicus [1] is -13%; in assay [2] it was 21.5 nmol/min; in assay [3] it was 41.5 nmol/h; in the assay on Rattus norvegicus [4], -16%; with Rattus norvegicus [5], -13%.
Consider `C[C@H](O)[C@H]1[C@H](OCCO)C[C@H]2[C@@H]3CC=C4C[C@@H](O)CC[C@]4(C)[C@H]3CC[C@]12C`, for which the Activity in the assay on Rattus norvegicus [1] was -23%; in assay [2], 9.33 nmol/min; in assay [3] it was 31.09 nmol/h; in the assay on Rattus norvegicus [4], -26%; with Rattus norvegicus [5], -25%.
In the same order, the values of `CC(=O)OCCO[C@@H]1C[C@H]2[C@@H]3CC=C4C[C@@H](OC(C)=O)CC[C@]4(C)[C@H]3CC[C@]2(C)[C@H]1[C@H](C)OC(C)=O` are -18%, 12.63 nmol/min, 33.9 nmol/h, -13% and -14%.
`C/C(=N\OCCCCCBr)C1=CC[C@H]2[C@@H]3CC=C4C[C@@H](O)CC[C@]4(C)[C@H]3CC[C@]12C`: the Activity with Rattus norvegicus [1] is -4%; in assay [2], 15.33 nmol/min; in assay [3], 38.52 nmol/h; in the assay on Rattus norvegicus [4] it was -5%; in the assay with Rattus norvegicus [5], -5%.
On to `CC(=O)C1=CC[C@H]2[C@@H]3CC=C4C[C@@H](OC(=O)c5ccc(Cl)cc5)CC[C@]4(C)[C@H]3CC[C@]12C`, for which the Activity in the assay on Rattus norvegicus [1] is -27%; in assay [2] it was 11.1 nmol/min; in assay [3], 27.16 nmol/h; with Rattus norvegicus [4], -25%; in the assay with Rattus norvegicus [5], -27%.
As to `CC(=O)O[C@@H]1[C@@H](OC(C)=O)[C@H](C)O[C@@H](OCCO[C@@H]2C[C@H]3[C@@H]4CC=C5C[C@@H](O)CC[C@]5(C)[C@H]4CC[C@]3(C)[C@H]2C(C)=O)[C@@H]1OC(C)=O`, the Activity in assay [2] came to 12.8 nmol/min; in assay [3], 39.02 nmol/h.
In the case of `CC(=O)[C@H]1[C@H](OCCO)C[C@H]2[C@@H]3CC=C4C[C@@H](O)CC[C@]4(C)[C@H]3CC[C@@]21C`, the Activity in the assay with Rattus norvegicus [1] is -13%; in assay [2], 7.83 nmol/min; in assay [3], 36.12 nmol/h; in the assay on Rattus norvegicus [4], -11%; in the assay with Rattus norvegicus [5], -8%.
As for `Cc1ccc(C)c(OCCCC(C)(C)C(=O)O)c1` [GEMFIBROZIL], the Activity is recorded as -37% with Rattus norvegicus [6], -32% with Rattus norvegicus [7] and -36% in the assay on Rattus norvegicus [8].
